The results in this text go back to ChEMBL document CHEMBL1949570, “Quinoline- and isoquinoline-sulfonamide derivatives of LCAP as potent CNS multi-receptor-5-HT1A/5-HT2A/5-HT7 and D2/D3/D4-agents: the synthesis and pharmacological evaluation” (Bioorg Med Chem, 2012).

The source made the active and inactive calls. The calls are words filed in the database; no cut-off is given here.

In test [1] the test system is Rattus norvegicus. As to the kind of experiment: Anxiolytic activity in Wistar rat assessed as increase in time spent in open arms at 2.5 mg/kg after 5 mins by plus-maze test (reference value: 7.9 +/- 1.4 %). In kind it is functional.
The test system of test [2] is Rattus norvegicus. As to the kind of experiment: Anxiolytic activity in Wistar rat assessed as increase in time spent in open arms at 5 mg/kg after 5 mins by plus-maze test (reference value: 7.9 +/- 1.4 %). It is filed as functional.
Test [3] deals with Rattus norvegicus. Put plainly: Anxiolytic activity in Wistar rat assessed as increase in total distance at 2.5 mg/kg for 5 mins by general locomotor activity test. It is filed as functional, organism-based. More on the design: dose 2.5 mg/kg.
Test [4] relates to Mus musculus. As to the kind of experiment: Antidepressant activity in Swiss albino mouse assessed as reduction in immobility time at 10 mg/kg measured for 4 mins by forced swim test. It is filed as functional. The method, boiled down: (§1)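 Porsolt forced swim in male Swiss albino mice. Drugs ip (10 ml/kg; 1% Tween 80 suspension, imipramine in water) 30 min before. Cylinder 25 cm high, 10 cm diameter, 6 cm water at 23–25 °C, 6 min session; immobility scored over final 4 min. 5–10 mice/dose; one-way ANOVA with Bonferroni.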

Test [5] deals with T1, D(4) dopamine receptor (Homo sapiens) (UniProt P21917).
T1 sequence (whole entry): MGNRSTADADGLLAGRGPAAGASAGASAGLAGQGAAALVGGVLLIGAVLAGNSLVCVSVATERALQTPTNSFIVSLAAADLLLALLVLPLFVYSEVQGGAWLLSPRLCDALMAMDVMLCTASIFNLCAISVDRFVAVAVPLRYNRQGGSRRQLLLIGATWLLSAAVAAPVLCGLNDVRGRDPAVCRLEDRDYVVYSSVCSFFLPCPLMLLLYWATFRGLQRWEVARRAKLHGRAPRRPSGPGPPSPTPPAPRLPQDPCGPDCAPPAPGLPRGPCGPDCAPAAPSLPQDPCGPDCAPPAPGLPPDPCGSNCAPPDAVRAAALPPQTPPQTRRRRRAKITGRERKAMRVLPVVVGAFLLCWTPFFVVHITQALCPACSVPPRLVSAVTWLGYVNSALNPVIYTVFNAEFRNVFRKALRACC
Put plainly: Displacement of [3H]-methylspiperone from human cloned dopamine D4 receptor expressed in HEK293 cells at 10 '-7 M by liquid scintillation counter. In kind it is cell-based.

Test [6] is described as follows: Selectivity ratio of compound Ki for rat hippocampus 5-HT1A receptor to human 5HT7 receptor. In kind it is tissue-based. The method, boiled down:
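Ratio of Ki values from competition binding: rat hippocampus 5-HT1A with [3H]-8-OH-DPAT versus human 5-HT7 in HEK293 with [3H]-5-CT; Ki by Cheng–Prusoff from 7–9 concentrations in triplicate.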

Test [7] has as its system Mus musculus. As to the kind of experiment: Antidepressant activity in Swiss albino mouse assessed as reduction in immobility time at 20 mg/kg measured for 4 mins by forced swim test. In kind it is functional. A digest of the protocol:
as §1

For test [8], the system named is Mus musculus. Put plainly: […] activity in ip dosed Swiss albino mouse assessed as inhibition of DOI-induced head twitches administered 20 mins before DOI challenge measured for 20 mins. The note with it: for ED50: read-out: ID50 (the source's name). It is filed as functional.
Test [9] relates to Rattus norvegicus. As to the kind of experiment: Anxiolytic activity in Wistar rat assessed as increase in open arm entries at 5 mg/kg after 5 mins by plus-maze test (reference value: 23.1 +/- […]). In kind it is functional.
The subject of test [10] is Rattus norvegicus. Put plainly: Anxiolytic activity in Wistar rat assessed as increase in Y ambulations at 2.5 mg/kg for 5 mins by general locomotor activity test. In kind it is functional, organism-based. Set-up: dose 2.5 mg/kg.
Test [11] has as its target D(3) dopamine receptor (Homo sapiens) (UniProt P35462). As to the kind of experiment: Displacement of [3H]-methylspiperone from human cloned dopamine D3 receptor expressed in HEK293 cells at 10 '-6 M by liquid scintillation counter. It is filed as cell-based. A general note: In a radioligand displacement assay an active substance lowers the binding of a labelled ligand.

For test [12], the system named is Rattus norvegicus. Put plainly: Anxiolytic activity in Wistar rat assessed as increase in time spent in open arms at 10 mg/kg after 5 mins by plus-maze test (reference value: 7.9 +/- 1.4 %). It is filed as functional.
Test [13] concerns the target T2, 5-hydroxytryptamine receptor 1A (Rattus norvegicus, UniProt P19327).
T2 sequence (P19327 whole entry): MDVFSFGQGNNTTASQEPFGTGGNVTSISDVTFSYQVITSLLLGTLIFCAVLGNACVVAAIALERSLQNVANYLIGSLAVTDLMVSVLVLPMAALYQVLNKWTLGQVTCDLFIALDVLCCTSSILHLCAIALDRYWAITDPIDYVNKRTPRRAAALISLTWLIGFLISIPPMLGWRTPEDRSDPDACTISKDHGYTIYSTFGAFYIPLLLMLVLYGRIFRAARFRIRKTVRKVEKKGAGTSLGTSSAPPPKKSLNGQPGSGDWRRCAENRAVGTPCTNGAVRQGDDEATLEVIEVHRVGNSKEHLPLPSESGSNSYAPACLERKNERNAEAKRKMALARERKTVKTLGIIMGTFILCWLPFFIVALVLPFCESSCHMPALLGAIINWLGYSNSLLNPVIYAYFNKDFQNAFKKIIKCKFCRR
Put plainly: Displacement of [3H]8-OH-DPAT from rat hippocampus 5-HT1A receptor by liquid scintillation counter. It is filed as tissue-based. The method, boiled down:
(§2)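 Competition binding. 5-HT1A: rat hippocampus, [3H]-8-OH-DPAT. 5-HT2A: rat cortex, [3H]-ketanserin. D2: rat striatum, [3H]-spiperone. 5-HT6: human receptor stably in HEK293, [3H]-LSD. 5-HT7: human receptor stably in HEK293, [3H]-5-CT. Vacuum filtration on GF/B filters, ice-cold washes, scintillation counting.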

In test [14] the target is T3, 5-hydroxytryptamine receptor 7 (Homo sapiens, UniProt P34969). As to the kind of experiment: Antagonist activity at human cloned 5HT7 receptor expressed in human CHO cells assessed as adenylate cyclase activity by cAMP accumulation assay. In kind it is functional, cell-based. A digest of the protocol: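 CHO cells stably expressing human 5-HT7 receptor; intracellular cAMP (adenylate cyclase) measured, expressed as % of maximal effect of 300 nM serotonin. Compounds tested at 5 concentrations spanning 10^-4–10^-9 in antagonist mode. KB from IC50 by modified Cheng–Prusoff, KB = IC50/(1+A/EC50A), A = reference agonist concentration.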
T3 sequence (P34969 whole entry): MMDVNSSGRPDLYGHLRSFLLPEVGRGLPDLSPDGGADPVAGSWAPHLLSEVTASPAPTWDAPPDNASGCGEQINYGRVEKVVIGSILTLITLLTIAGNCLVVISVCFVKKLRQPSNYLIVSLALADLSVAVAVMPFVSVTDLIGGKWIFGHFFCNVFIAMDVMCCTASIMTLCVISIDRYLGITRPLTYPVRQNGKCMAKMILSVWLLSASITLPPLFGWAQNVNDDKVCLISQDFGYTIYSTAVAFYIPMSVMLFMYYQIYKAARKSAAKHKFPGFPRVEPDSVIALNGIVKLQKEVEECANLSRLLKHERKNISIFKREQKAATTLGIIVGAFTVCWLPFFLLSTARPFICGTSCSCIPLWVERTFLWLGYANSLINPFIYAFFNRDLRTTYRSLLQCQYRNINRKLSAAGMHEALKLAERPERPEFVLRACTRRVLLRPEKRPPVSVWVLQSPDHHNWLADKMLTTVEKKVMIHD
(In general: Cyclic AMP is a second messenger, typically raised through Gs and lowered through Gi signalling.)

For test [15], the target named is T3, 5-hydroxytryptamine receptor 7. Put plainly: Displacement of [3H]5-CT form human cloned 5HT7 receptor expressed in human HEK293 cells by liquid scintillation counter. In kind it is cell-based. The method, boiled down:
as §2

For test [16], the target named is T1, D(4) dopamine receptor (Homo sapiens). As to the kind of experiment: Displacement of [3H]-methylspiperone from human cloned dopamine D4 receptor expressed in HEK293 cells at 10 '-6 M by liquid scintillation counter. In kind it is cell-based.
The target in test [17] is 5-hydroxytryptamine receptor 6 (Homo sapiens, UniProt P50406). Put plainly: Displacement of [3H]-LSD from human full length cloned 5HT6 receptor expressed in human HEK293 cells by liquid scintillation counter. In kind it is cell-based. The method, boiled down:
as §2

Test [18] has as its system Rattus norvegicus. Put plainly: Anxiolytic activity in Wistar rat assessed as increase in open arm entries at 10 mg/kg after 5 mins by plus-maze test (reference value: 23.1 +/- […]). It is filed as functional.
Test [19] has as its system Rattus norvegicus. As to the kind of experiment: Anxiolytic activity in Wistar rat assessed as increase in open arm entries at 2.5 mg/kg after 5 mins by plus-maze test (reference value: 23.1 +/- […]). It is filed as functional.
Test [20] deals with Mus musculus. Put plainly: Antipsychotic activity in CD1 mouse assessed as inhibition of MK-801-induced hyperactivity measuring number of crossings at 5 to 30 mg/kg measured every 5 mins for 1 hr. In kind it is functional, organism-based. A digest of the protocol:
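Male CD-1 mice; test compound ip 30 min before, MK-801 0.2 mg/kg (in water) ip 15 min before testing. After 30 min habituation, crossings counted for 60 min, recorded every 5 min. 5–10 mice/group; mean ± SEM; one-way ANOVA, Bonferroni versus vehicle + MK-801.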

In test [21] the target is 5-hydroxytryptamine receptor 2A (Rattus norvegicus, UniProt P14842). As to the kind of experiment: Displacement of [3H]Ketanserin from rat cortex 5-HT2A receptor by liquid scintillation counter. The method, boiled down: as §2
5-hydroxytryptamine receptor 2A, sequence (P14842 whole entry): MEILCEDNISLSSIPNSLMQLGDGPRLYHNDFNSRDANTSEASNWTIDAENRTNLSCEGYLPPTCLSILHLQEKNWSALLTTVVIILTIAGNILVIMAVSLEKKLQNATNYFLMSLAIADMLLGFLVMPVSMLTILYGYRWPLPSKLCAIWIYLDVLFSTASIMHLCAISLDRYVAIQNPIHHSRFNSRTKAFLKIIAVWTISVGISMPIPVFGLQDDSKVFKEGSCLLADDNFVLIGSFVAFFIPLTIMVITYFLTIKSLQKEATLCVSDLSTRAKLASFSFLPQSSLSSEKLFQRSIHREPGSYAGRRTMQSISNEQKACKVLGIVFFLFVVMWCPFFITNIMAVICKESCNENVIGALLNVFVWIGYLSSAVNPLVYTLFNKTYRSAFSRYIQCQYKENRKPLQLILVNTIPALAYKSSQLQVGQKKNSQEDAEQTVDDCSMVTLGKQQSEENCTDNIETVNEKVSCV
Test [22] deals with Mus musculus. As to the kind of experiment: Antipsychotic activity in CD1 mouse assessed as reduction in spontaneous locomotor activity measuring number of crossings at 10 to 30 mg/kg every 5 mins for 1 hr. It is filed as functional, organism-based. The method, boiled down: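 Male CD-1 mice; compound or reference ip 30 min before test plus vehicle. After 30 min habituation in individual cages, crossings counted over 1 h, recorded every 5 min; mean ± SEM; one-way ANOVA, Bonferroni.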

The next test addresses D(2) dopamine receptor (Rattus norvegicus, UniProt P61169). Put plainly: Displacement of [3H]-spiperone from rat striatum dopamine D2 receptor by liquid scintillation counter. A digest of the protocol: as §2
In test [23] the test system is Mus musculus. As to the kind of experiment: […] activity in Swiss albino mouse assessed as inhibition of apomorphine-induced climbing behavior administered 10 mins before apomorphine challenge measured for 2 mins. In kind it is functional. The method, boiled down:
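Male Swiss albino mice; compounds ip in 1% Tween 80 suspension, 10 min before apomorphine 3 mg/kg. Climbing time (2–4 paws on bar wall) recorded for 2 min starting 20 min after apomorphine.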

Test [24] concerns the target D(3) dopamine receptor (Homo sapiens) (UniProt P35462). Put plainly: Displacement of [3H]-methylspiperone from human cloned dopamine D3 receptor expressed in HEK293 cells at 10 '-7 M by liquid scintillation counter. In kind it is cell-based.
For test [25], the system named is Mus musculus. Put plainly: Antidepressant activity in Swiss albino mouse assessed as reduction in immobility time at 5 to 20 mg/kg measured for 4 mins by forced swim test. In kind it is functional. The note with it: dose mg/kg 5-20. More on the design: scale not given: the % may be the effect or the level left. The method, boiled down: as §1
Test [26] concerns Mus musculus. Put plainly: Antidepressant activity in mouse assessed as spontaneous locomotor activity 5 to 20 mg/kg. It is filed as functional, organism-based. The method, boiled down:
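Swiss albino mice given the forced swim doses ip 30 min before; placed individually in cages and channel crossings counted from 2 to 6 min with a multichannel activity monitor, matching the swim test observation period.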

5-hydroxytryptamine receptor 6, sequence (P50406 whole entry): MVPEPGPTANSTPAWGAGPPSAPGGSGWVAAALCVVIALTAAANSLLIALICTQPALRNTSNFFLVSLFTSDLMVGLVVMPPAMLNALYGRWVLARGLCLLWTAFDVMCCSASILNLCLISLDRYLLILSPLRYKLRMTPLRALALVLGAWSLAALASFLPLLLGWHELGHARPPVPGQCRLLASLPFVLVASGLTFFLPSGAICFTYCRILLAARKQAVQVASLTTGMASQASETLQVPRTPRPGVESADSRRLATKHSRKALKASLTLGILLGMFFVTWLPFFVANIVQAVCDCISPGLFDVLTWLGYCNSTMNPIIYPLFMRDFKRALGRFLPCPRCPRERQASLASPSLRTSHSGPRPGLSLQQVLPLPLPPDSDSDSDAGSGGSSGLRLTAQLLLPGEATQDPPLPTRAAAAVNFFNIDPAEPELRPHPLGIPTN
D(3) dopamine receptor (Homo sapiens), sequence (P35462 whole entry): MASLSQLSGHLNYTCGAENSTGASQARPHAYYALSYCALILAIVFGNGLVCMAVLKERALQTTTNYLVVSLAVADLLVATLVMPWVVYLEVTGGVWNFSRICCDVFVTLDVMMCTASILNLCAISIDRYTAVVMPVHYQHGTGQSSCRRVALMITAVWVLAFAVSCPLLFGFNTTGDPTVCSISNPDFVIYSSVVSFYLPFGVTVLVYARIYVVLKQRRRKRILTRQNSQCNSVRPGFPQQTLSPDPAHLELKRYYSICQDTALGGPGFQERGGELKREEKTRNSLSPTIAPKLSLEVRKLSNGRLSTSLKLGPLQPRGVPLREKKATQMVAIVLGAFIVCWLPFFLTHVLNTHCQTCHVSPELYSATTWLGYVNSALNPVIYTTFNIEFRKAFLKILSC
D(2) dopamine receptor, sequence (P61169 whole entry): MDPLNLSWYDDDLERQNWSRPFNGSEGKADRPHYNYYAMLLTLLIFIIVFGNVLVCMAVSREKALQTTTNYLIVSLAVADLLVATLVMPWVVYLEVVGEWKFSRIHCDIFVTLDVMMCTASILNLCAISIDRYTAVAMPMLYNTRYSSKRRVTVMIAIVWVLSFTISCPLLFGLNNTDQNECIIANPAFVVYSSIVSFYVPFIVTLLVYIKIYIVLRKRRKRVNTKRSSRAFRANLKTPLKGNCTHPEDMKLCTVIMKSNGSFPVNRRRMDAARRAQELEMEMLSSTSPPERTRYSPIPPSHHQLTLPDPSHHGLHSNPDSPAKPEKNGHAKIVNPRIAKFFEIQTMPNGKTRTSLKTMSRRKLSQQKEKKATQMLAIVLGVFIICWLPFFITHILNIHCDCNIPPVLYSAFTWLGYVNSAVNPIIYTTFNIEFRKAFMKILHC

Regarding `Cl.O=S(=O)(c1cncc2ccccc12)N1CCC(CCN2CCN(c3ccc(Cl)cc3)CC2)CC1`, the Activity with Rattus norvegicus [1] turned out to be 25%; in the test on Rattus norvegicus [2] it was 19.4%; in the test with Rattus norvegicus [9] it was 32.9%; with Rattus norvegicus [12] it was 29.3%; in the test with Rattus norvegicus [18], 40.3%; with Rattus norvegicus [19], 36.4%. The result in the test with Rattus norvegicus [3], in the test on Mus musculus [4], with Mus musculus [7] and in the test with Rattus norvegicus [10] was Active. Further, the inhibition (as a rule, the relative decrease from the control value, in per cent) in test [5] was 70%; in the test on Mus musculus [8], “Dose-dependent effect”; in [11], 93%; in test [16], 98%; in the test with Mus musculus [23], “Dose-dependent effect”; in test [24] it was 67%. Besides, in [6], the Ratio Ki amounted to 68. The ED50 in the test with Mus musculus [8] stood at 20.3 mg/kg; in the test on Mus musculus [23] (read-out: ID50 (the source's name)), 25.5 mg/kg. Moreover, the Ki (usually the equilibrium dissociation constant of an inhibitor or competing ligand from its target) in [13] stood at 3210 nM; in test [15], 47 nM; in test [17], 16700 nM; in test [21], 59 nM; at D(2) dopamine receptor, 60 nM. Further, the Kb (usually the affinity of an antagonist, worked out from how it opposes an agonist) in test [14] was determined as 90 nM. Also, in the test with Mus musculus [20], the inhibition result was “Active”. Also, the outcome with Mus musculus [22] was inactive.
Turning to `Cl.O=S(=O)(NCCCCN1CCN(c2cccc(Cl)c2)CC1)c1cnc2ccc(Cl)cc2c1`, in the test on Mus musculus [8], the inhibition entry is “Dose-dependent effect”. For the same compound, in the test on Mus musculus [8], the ED50 was 4.75 mg/kg. For the same compound, the Activity in the test with Mus musculus [25] was determined as 44%. Also, in the test on Mus musculus [26], the outcome was inactive. In addition, the Ki worked out at 208 nM in [13], 88 nM in [15], 155 nM in test [17] and 56 nM in test [21].
